Reference: ChEMBL document CHEMBL3580553, “Potent and Nontoxic Chemosensitizer of P-Glycoprotein-Mediated Multidrug Resistance in Cancer: Synthesis and Evaluation of Methylated Epigallocatechin, Gallocatechin, and Dihydromyricetin Derivatives” (J Med Chem, 2015)
Active and inactive are the calls of the source. The calls are words filed in the database; no cut-off is given here.

Assays:
[1] = target: T1, ATP-dependent translocase ABCB1 (Homo sapiens, UniProt P08183); test: Modulation of P-gp (unknown origin) transfected in human MDA435/LCC6MDR cells assessed as reversible of paclitaxel resistance measured as IC50 for paclitaxel at 1 uM after 5 days by CellTiter 96 Aqueous assay relative to PTX alone treated cell; type: cell-based; conditions: 120 h
T1 sequence (P08183 whole entry): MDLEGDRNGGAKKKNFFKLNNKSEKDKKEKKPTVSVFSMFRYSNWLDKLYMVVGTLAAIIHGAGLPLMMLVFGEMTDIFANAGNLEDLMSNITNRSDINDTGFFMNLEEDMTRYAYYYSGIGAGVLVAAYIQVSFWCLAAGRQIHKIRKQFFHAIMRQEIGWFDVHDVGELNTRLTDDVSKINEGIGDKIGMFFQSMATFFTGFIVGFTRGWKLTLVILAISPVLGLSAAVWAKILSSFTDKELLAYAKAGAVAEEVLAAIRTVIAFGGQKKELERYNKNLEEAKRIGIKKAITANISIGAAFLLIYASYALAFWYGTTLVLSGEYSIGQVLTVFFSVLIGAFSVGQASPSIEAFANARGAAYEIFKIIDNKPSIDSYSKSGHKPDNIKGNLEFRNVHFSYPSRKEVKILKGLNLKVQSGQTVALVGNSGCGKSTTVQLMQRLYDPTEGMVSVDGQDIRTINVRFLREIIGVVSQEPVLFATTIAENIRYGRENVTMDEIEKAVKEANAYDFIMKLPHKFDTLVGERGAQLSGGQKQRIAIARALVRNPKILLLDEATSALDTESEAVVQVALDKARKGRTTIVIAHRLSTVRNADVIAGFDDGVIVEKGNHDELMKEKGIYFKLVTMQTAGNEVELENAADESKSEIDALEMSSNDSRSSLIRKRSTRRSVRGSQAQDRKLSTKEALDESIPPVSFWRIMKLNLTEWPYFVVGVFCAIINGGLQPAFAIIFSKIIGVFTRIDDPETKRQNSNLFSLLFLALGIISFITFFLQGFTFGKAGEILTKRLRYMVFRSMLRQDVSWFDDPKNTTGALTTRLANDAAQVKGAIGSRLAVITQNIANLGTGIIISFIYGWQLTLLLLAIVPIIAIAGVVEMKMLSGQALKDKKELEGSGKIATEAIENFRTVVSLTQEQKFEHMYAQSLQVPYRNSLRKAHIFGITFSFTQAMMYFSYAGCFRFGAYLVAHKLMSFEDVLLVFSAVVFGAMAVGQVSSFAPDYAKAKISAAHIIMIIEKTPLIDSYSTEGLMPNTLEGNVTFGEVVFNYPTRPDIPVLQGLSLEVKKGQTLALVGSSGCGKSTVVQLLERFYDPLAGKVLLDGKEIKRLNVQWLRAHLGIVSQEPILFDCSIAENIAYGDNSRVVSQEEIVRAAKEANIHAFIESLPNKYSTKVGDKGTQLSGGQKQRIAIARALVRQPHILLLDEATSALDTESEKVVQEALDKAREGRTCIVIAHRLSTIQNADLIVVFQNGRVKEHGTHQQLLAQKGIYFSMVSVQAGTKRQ

[2] = Cytotoxicity against human MDA435/LCC6MDR cells after 3 days by MTS assay; type: functional, cell-based; conditions: 72 h
[3] = tested on: LCC6MDR (human); test: Inhibition of P-gp-mediated doxorubicin efflux in human LCC6MDR cells measured at 1.5 uM after 30 to 150 mins by spectrofluorometry relative to control
[4] = tested on: L929; test: Cytotoxicity against mouse L929 cells after 3 days by MTS assay; type: cell-based; conditions: L929, 72 h
[5] = target: T1, ATP-dependent translocase ABCB1; test: Modulation of P-gp (unknown origin) transfected in human MDA435/LCC6MDR cells assessed as induction of intracellular doxorubicin accumulation at 2 uM after 150 mins by spectrofluorometric analysis relative to control; type: cell-based; conditions: 2.5 h
Method in brief: (§1)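 LCC6 or LCC6MDR cells (1 × 10⁶) incubated with 20 μM DOX plus 2 μM modulator, 150 min at 37 °C; 0.2% DMSO as negative control; cells washed in cold PBS, lysed in 0.75 M HCl/0.2% Triton X-100 in isopropanol; supernatant DOX fluorescence read by spectrofluorometry.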

[6] = tested on: LCC-6; test: Effect on doxorubicin efflux in human LCC-6 cells measured at 1.5 uM after 30 to 150 mins by spectrofluorometry relative to control; type: functional, cell-based
Method in brief: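 Efflux: LCC6 or LCC6MDR cells preloaded with 20 μM DOX 1 h at 37 °C, washed in PBS, resuspended in DMEM ± 1.5 μM modulator; samples at 0, 30, 60, 90, 120, 150 min chilled on ice; intracellular DOX by spectrofluorometry. DMSO control; N = 3–4, mean ± SEM.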

[7] = organism: Homo sapiens; test: Modulation of P-gp (unknown origin) transfected in human MDA435/LCC6MDR cells assessed as restoration of intracellular doxorubicin accumulation at 3 uM after 150 mins by spectrofluorometric analysis relative to parental cells; type: cell-based
Method in brief: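 LCC6MDR cells with 20 μM DOX and modulator at 0, 0.05, 0.1, 0.5, 1, 3 or 8 μM; cells lysed and intracellular DOX measured by spectrofluorometry. N = 2–5 independent experiments, mean ± SEM.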

[8] = target: T2, Broad substrate specificity ATP-binding cassette transporter ABCG2 (Homo sapiens, UniProt Q9UNQ0); test: Modulation of BCRP (unknown origin) transfected in human HEK293/R2 cells assessed as potentiation of topotecan-induced cytotoxicity measured as topotecan IC50 at 1 uM after 5 days by MTS assay relative to topotecan alone treated cell; type: cell-based; conditions: hek293/r2, 120 h
T2 sequence (Q9UNQ0 whole entry): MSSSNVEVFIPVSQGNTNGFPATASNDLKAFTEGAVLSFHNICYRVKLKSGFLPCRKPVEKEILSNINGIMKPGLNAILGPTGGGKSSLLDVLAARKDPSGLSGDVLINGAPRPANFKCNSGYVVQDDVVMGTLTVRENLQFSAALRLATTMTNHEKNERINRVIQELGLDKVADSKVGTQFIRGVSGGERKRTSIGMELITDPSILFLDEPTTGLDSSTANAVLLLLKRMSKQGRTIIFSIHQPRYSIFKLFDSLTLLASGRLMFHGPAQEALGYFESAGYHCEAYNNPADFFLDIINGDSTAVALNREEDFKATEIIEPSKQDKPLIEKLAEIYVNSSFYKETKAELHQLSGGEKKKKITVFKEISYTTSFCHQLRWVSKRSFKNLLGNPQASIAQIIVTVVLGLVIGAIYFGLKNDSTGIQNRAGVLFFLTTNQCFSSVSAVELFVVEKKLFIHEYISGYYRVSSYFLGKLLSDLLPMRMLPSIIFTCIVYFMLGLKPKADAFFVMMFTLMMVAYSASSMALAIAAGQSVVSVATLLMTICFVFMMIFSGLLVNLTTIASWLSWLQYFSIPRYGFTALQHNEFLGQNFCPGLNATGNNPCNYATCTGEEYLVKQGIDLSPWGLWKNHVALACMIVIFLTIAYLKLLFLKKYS
Method in brief: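 Incubated 5 days at 37 °C; viability by MTS. Topotecan IC50 came from nonlinear regression, and RF = IC50 without/with modulator. Empty-vector HEK293/pcDNA3.1 served as reference. N = 2−4, triplicates, mean ± SEM.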

[9] = Cytotoxicity against human LCC-6 cells after 3 days by MTS assay; type: functional, cell-based; conditions: LCC-6, 72 h
[10] = target: Multidrug resistance-associated protein 1 (Homo sapiens, UniProt P33527); test: Modulation of MRP1 (unknown origin) transfected in human 2008/MRP1 cells assessed as potentiation of doxorubicin-induced cytotoxicity measured as doxorubicin IC50 at 1 uM after 5 days by MTS assay relative to doxorubicin alone treated cell; type: cell-based; conditions: 2008/mrp1, 120 h
Chain of Multidrug resistance-associated protein 1 (P33527 whole entry): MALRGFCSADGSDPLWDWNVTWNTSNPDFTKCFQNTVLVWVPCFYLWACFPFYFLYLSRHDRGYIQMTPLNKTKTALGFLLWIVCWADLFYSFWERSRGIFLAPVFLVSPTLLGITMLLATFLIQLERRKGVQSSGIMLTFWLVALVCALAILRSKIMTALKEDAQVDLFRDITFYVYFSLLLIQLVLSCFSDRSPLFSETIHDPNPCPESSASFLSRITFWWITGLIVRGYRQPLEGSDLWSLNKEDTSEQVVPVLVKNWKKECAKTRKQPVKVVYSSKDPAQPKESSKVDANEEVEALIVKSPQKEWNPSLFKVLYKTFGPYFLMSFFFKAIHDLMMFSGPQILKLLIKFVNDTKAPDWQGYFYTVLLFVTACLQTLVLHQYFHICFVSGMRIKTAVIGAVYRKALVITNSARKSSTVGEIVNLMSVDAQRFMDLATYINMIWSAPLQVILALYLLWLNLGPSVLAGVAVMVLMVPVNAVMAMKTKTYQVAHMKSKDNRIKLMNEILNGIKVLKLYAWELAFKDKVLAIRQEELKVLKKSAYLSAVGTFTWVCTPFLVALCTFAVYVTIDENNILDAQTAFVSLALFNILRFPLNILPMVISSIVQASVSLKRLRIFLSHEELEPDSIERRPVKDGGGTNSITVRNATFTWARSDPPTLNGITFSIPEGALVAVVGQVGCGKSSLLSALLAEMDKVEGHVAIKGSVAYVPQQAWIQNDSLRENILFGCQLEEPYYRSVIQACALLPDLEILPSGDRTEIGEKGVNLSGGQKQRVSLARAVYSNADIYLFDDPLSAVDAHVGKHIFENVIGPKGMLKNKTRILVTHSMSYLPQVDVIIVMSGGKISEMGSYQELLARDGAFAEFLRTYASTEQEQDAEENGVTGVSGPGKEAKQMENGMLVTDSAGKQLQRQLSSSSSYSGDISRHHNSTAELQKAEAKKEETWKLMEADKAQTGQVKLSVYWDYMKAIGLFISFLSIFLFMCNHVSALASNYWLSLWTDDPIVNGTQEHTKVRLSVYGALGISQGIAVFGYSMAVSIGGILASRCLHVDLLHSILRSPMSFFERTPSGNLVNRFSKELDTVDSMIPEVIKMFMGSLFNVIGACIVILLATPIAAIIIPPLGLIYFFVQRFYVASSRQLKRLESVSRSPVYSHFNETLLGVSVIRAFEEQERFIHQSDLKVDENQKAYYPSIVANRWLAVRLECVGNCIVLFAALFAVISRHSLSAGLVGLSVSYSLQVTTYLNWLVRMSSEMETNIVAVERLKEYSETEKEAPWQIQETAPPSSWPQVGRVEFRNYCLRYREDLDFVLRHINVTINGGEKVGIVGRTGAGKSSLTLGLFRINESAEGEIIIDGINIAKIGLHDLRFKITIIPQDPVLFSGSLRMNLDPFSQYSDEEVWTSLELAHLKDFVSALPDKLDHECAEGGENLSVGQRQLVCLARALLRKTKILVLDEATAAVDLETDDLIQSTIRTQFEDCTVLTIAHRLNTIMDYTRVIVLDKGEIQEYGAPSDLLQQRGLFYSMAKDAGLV
Method in brief: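 After 5 days at 37 °C, viability was read by MTS. Doxorubicin IC50 came from nonlinear regression, and RF = IC50 without/with modulator. Parental 2008/P cells served as reference. N = 2−4, triplicates, mean ± SEM.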

[11] = Selectivity index, ratio of IC50 for mouse […] cells to EC50 for modulation of P-gp (unknown origin) transfected in human MDA435/LCC6MDR cells assessed as reversing paclitaxel resistance; design: species or system L929
[12] = target: T1, ATP-dependent translocase ABCB1; test: Modulation of P-gp (unknown origin) transfected in human MDA435/LCC6MDR cells assessed as reversible of paclitaxel resistance measured as IC50 for paclitaxel at 10 uM after 5 days by CellTiter 96 Aqueous assay relative to PTX alone treated cell; type: cell-based; conditions: 120 h
Method in brief: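 They were held 5 days at 37 °C and viability read by CellTiter 96 AQueous (MTS). […] RF = IC50 of PTX without modulator / IC50 with modulator.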

[13] = organism: Homo sapiens; test: Modulation of P-gp (unknown origin) transfected in human MDA435/LCC6MDR cells assessed as restoration of intracellular doxorubicin accumulation after 150 mins by spectrofluorometric analysis relative to parental cells; type: cell-based; method in brief: as §1
[14] = Drug uptake in human LCC-6 cells at 20 uM after 150 mins by spectrofluorometry; type: ADME, cell-based; conditions: lcc-6, 2.5 h
Method in brief: (§2)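 LCC6 or LCC6MDR cells (3 × 10⁶) incubated with 20 or 200 μM compound or DOX, 37 °C, 150 min. Compound: pellet extracted with methanol, supernatant by reversed-phase C18 HPLC, methanol eluent, 1 mL/min, UV detection at 308 or 270 nm. DOX: lysis buffer, fluorescence by spectrofluorometer. N = 2–3, mean ± SEM.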

[15] = P-gp (unknown origin)- mediated durg uptake in human MDA435/LCC6MDR cells at 200 uM after 150 mins by spectrofluorometry relative to control; type: ADME, cell-based; conditions: 2.5 h, in the assay text read “by HPLC” for “by spectrofluorometry”; method in brief: as §2
[16] = tested on: LCC-6; test: Effect on doxorubicin influx in human LCC-6 cells measured at 1.5 uM after 30 to 150 mins by spectrofluorometry relative to control; type: functional, cell-based
[17] = P-gp (unknown origin)- mediated durg uptake in human MDA435/LCC6MDR cells at 20 uM after 150 mins by spectrofluorometry relative to control; type: ADME, cell-based; conditions: 2.5 h; method in brief: as §2
[18] = Drug uptake in human LCC-6 cells at 200 uM after 150 mins by spectrofluorometry; type: ADME, cell-based; conditions: lcc-6, 2.5 h; method in brief: as §2
[19] = Modulation of P-gp (unknown origin) transfected in human MDA435/LCC6MDR cells assessed as reversible of paclitaxel resistance measured as IC50 for paclitaxel at 1 uM after 5 days by CellTiter 96 Aqueous assay
[20] = Drug uptake in human LCC-6 cells at 20 uM after 150 mins by spectrofluorometry relative to P-gp expressing cells; type: ADME, cell-based; conditions: lcc-6, 2.5 h; method in brief: as §2

Row | Structure (SMILES) | Ratio [1] | fold change (FC) [5] | Drug uptake [14] | Drug uptake [15] | Drug uptake [17] | Drug uptake [18] | IC50 [19] [µM] | Drug uptake [20] | IC50 [2] [µM] | inhibition [3] | IC50 [4] [µM] | Activity [6] | Activity [7] | Ratio [8] | IC50 [9] [µM] | Ratio [10] | Ratio IC50/EC50 [11] | Ratio [12] | Activity [13] | Activity [16]
1 | COc1cc(OC)c2c(c1)O[C@H](c1cc(OC)c(OC)c(OC)c1)[C@H](OC(=O)c1ccc(F)c(NC(=O)c3cc(OC)c(OC)c(OC)c3)c1)C2 | 43.8 | 2.7 |  |  |  |  |  |  | > 100 | Active | > 100 | inactive | Active | 2.3 | > 100 | 0.9 | >467 |  |  | 
2 | O=C(O[C@@H]1Cc2c(O)cc(O)cc2O[C@@H]1c1cc(O)c(O)c(O)c1)c1cc(O)c(O)c(O)c1 [EPIGALOCATECHIN GALLATE] | 1.2 |  |  |  |  |  |  |  | 56 |  | 82.3 |  |  |  | 69.1 |  |  | 1.2 |  | 
3 | COc1ccc(CCN(C)CCCC(C#N)(c2ccc(OC)c(OC)c2)C(C)C)cc1OC (stereo unspecified) |  |  |  |  |  |  |  |  |  |  |  |  | Active |  |  |  |  |  | Dose-dependent effect | 
4 | COc1cc(OC)c2c(c1)O[C@H](c1cc(OC)c(OC)c(OC)c1)[C@H](OC(=O)/C=C/c1cc(OC)c(OC)c(OC)c1)C2 |  | 2.7 | Active | Not Active | Not Active | Active |  |  | > 100 | Active | > 100 | inactive | Active |  | > 100 |  |  |  | Dose-dependent effect | inactive
5 | COc1cccc2c1C(=O)c1c(O)c3c(c(O)c1C2=O)C[C@@](O)(C(=O)CO)C[C@@H]3O[C@H]1C[C@H](N)[C@H](O)[C@H](C)O1 [DOXORUBICIN] |  |  |  |  |  |  |  | Active |  |  |  |  |  |  |  |  |  |  |  | 

Further lines, with some results ahead:

Row | Ratio [1] | fold change (FC) [5] | Drug uptake [14] | Drug uptake [15] | Drug uptake [17] | Drug uptake [18] | IC50 [19] [µM] | Drug uptake [20] | Structure (SMILES) | IC50 [2] [µM] | inhibition [3] | IC50 [4] [µM] | Activity [6] | Activity [7] | Ratio [8] | IC50 [9] [µM] | Ratio [10] | Ratio IC50/EC50 [11] | Ratio [12] | Activity [13] | Activity [16]
6 | 48.2 | 2.5 |  |  |  |  |  |  | COc1cc(OC)c2c(c1)O[C@H](c1cc(OC)c(OC)c(OC)c1)[C@H](OC(=O)c1ccc(F)c(NC(=O)c3ccc(OC)c(OC)c3)c1)C2 | > 100 |  | > 100 |  |  | 2.7 | > 100 | 0.8 | >698 |  | Dose-dependent effect | 
7 | 31.4 |  |  |  |  |  | 0.0046 |  | COc1cc(OC)c2c(c1)O[C@H](c1cc(OC)c(OC)c(OC)c1)[C@@H](OC(=O)c1ccc(F)c(NC(=O)c3ccc(OC)c(OC)c3)c1)C2 | > 100 |  | > 100 |  |  | 10.4 | > 100 | 2.6 | >585 |  |  | 
8 | 53.6 |  | Active | Not Active | Not Active | Active | 0.0027 |  | COc1cc(OC)c2c(c1)O[C@H](c1cc(OC)c(OC)c(OC)c1)[C@@H](OC(=O)c1ccc(F)c(NC(=O)c3cc(OC)c(OC)c(OC)c3)c1)C2 | > 100 |  | > 100 |  |  | 12.3 | > 100 | 2.6 | >714 |  |  | 
